Data reported in ChEMBL document CHEMBL1932938, “From COX-2 inhibitor nimesulide to potent anti-cancer agent: synthesis, in vitro, in vivo and pharmacokinetic evaluation” (Eur J Med Chem, 2012).
The source made the active and inactive calls. The calls are words filed in the database; no cut-off is given here.

Columns and labels:
SK-BR-3 [1] = experiment: Cell cycle arrest in human SK-BR-3 cells assessed as accumulation at Sub-G1 phase at 0.25 uM after 3 hrs using propidium iodide staining by FACS analysis; format: functional
SK-BR-3 [2] = experiment: Cell cycle arrest in human SK-BR-3 cells assessed as accumulation at G1 phase at 0.25 uM after 24 hrs using propidium iodide staining by FACS analysis; format: functional
How it was run: (§1)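 SKBR-3 cells in RPMI1640 with 10% heat-inactivated FBS at 37 °C and 5% CO₂ were treated for the stated times. Cells were fixed overnight in 70% EtOH at −20 °C, then stained with propidium iodide buffer (38 mM sodium citrate pH 7.5, 69 µM PI, 120 µg/mL RNase A) for 15 min at room temperature in the dark. Up to 1×10⁴ gated cells were analyzed by flow cytometry, giving percent distribution per phase.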

SK-BR-3 [3] = experiment: Cell cycle arrest in human SK-BR-3 cells assessed as accumulation at S phase at 5 uM after 6 hrs using propidium iodide staining by FACS analysis; format: functional
SK-BR-3 [4] = experiment: Cell cycle arrest in human SK-BR-3 cells assessed as accumulation at G2/M phase at 0.25 uM after 6 hrs using propidium iodide staining by FACS analysis; format: functional; how it was run: as §1
SK-BR-3 [5] = experiment: Cell cycle arrest in human SK-BR-3 cells assessed as accumulation at S phase at 0.50 uM after 6 hrs using propidium iodide staining by FACS analysis; format: functional
COLO 205 = experiment: Growth inhibition of human COLO205 cells after 48 hrs by SRB assay; format: functional
SK-MEL-5 = experiment: Growth inhibition of human SK-MEL-5 cells after 48 hrs by SRB assay; format: functional
[6] = (§2) Growth inhibition of human Hs 578T cells after 48 hrs by SRB assay; format: functional
Hs-578T = experiment: as §2; format: functional
A498 = experiment: Growth inhibition of human A498 cells after 48 hrs by SRB assay; format: functional
HT-29 [7] = experiment: Antitumor activity against human HT-29 cells xenografted in BALB/c athymic nu/nu mouse assessed as decrease in tumor weight at 5 mg/kg/day, ip administered 5 times per week for 3 weeks; format: functional, organism-based
How it was run: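 Athymic BALB/c nu/nu mice received s.c. HT29 cells in Matrigel, 200 µL per site at two flank sites. Treatment started at ~200 mm³: 5 mg/kg/d i.p., five times weekly for three weeks, in 1% DMSO/sesame oil; controls got vehicle. Three mice per group. Tumors were measured twice weekly by caliper, volume = width²×length/2. Tumors were excised and weighed at the end.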

HT-29 [8] = experiment: Cytotoxicity against human HT-29 cells after 48 hrs by MTT assay; format: functional, cell-based; conditions: HT-29, 48 h
How it was run: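 HT29 cells (ATCC) kept in RPMI1640 with 10% heat-inactivated FBS, L-glutamine and pyruvate at 37 °C, 5% CO2. Cells plated 24 h, then exposed 48 h to graded compound concentrations in DMSO (0.1% final) beside vehicle controls. Incubated 2 h with 0.5 mg/ml MTT, formazan dissolved in DMSO, A570 read. Six replicates; IC50 from viability.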

SK-BR-3 [9] = experiment: Cell cycle arrest in human SK-BR-3 cells assessed as accumulation at Sub-G1 phase at 5 uM after 18 hrs using propidium iodide staining by FACS analysis; format: functional
SK-BR-3 [10] = experiment: Cell cycle arrest in human SK-BR-3 cells assessed as accumulation at G2/M phase at 0.10 uM after 6 hrs using propidium iodide staining by FACS analysis; format: functional; how it was run: as §1
HOP-62 = experiment: Growth inhibition of human HOP62 cells after 48 hrs by SRB assay; format: functional
SF-268 = experiment: Growth inhibition of human SF268 cells after 48 hrs by SRB assay; format: functional
SK-BR-3 [11] = experiment: Cell cycle arrest in human SK-BR-3 cells assessed as accumulation at G2/M phase at 0.25 uM after 12 hrs using propidium iodide staining by FACS analysis; format: functional; how it was run: as §1
SK-BR-3 [12] = experiment: Cell cycle arrest in human SK-BR-3 cells assessed as accumulation at G2/M phase at 0.25 uM after 18 hrs using propidium iodide staining by FACS analysis; format: functional; how it was run: as §1
SK-BR-3 [13] = experiment: Cell cycle arrest in human SK-BR-3 cells assessed as accumulation at G1 phase at 0.50 uM after 3 hrs using propidium iodide staining by FACS analysis; format: functional; how it was run: as §1
SK-BR-3 [14] = experiment: Cell cycle arrest in human SK-BR-3 cells assessed as accumulation at G2/M phase at 0.50 uM after 12 hrs using propidium iodide staining by FACS analysis; format: functional; how it was run: as §1
HT-29 [15] = experiment: Growth inhibition of human HT-29 cells after 48 hrs by SRB assay; format: functional
NCI-H226 = experiment: Growth inhibition of human NCI-H226 cells after 48 hrs by SRB assay; format: functional
[16] = Terminal half life in Sprague-Dawley rat at 20 mg/kg, ip; format: ADME, organism-based; set-up: dose 20 mg/kg, route intraperitoneal; conditions: in vivo, read-out: beta t1/2 (converted)
How it was run: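 Male Sprague–Dawley rats (300–350 g, n=3), fasted overnight with water allowed. Single 20 mg/kg i.p. dose in PBS with 0.1% Tween80 and 20% DMSO. Blood taken from saphenous and femoral veins into heparinized tubes at 0, 0.25, 0.5, 1, 2, 4, 8 and 24 h. Plasma quantified by LC-MS/MS (MRM, 483.3→404.3) after tert-butyl methyl ether/hexane extraction. Parameters derived non-compartmentally.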

SK-BR-3 [17] = experiment: Cell cycle arrest in human SK-BR-3 cells assessed as accumulation at Sub-G1 phase at 5 uM after 24 hrs using propidium iodide staining by FACS analysis; format: functional
SK-BR-3 [18] = experiment: Cell cycle arrest in human SK-BR-3 cells assessed as accumulation at S phase at 0.50 uM after 3 hrs using propidium iodide staining by FACS analysis; format: functional
SK-BR-3 [19] = experiment: Cell cycle arrest in human SK-BR-3 cells assessed as accumulation at Sub-G1 phase at 0.10 uM after 24 hrs using propidium iodide staining by FACS analysis; format: functional
SK-BR-3 [20] = experiment: Cell cycle arrest in human SK-BR-3 cells assessed as accumulation at S phase at 0.10 uM after 3 hrs using propidium iodide staining by FACS analysis; format: functional; how it was run: as §1
TK-10 = experiment: Growth inhibition of human TK10 cells after 48 hrs by SRB assay; format: functional
SNB-19 = experiment: Growth inhibition of human SNB19 cells after 48 hrs by SRB assay; format: functional

Cc1ccc(C)c(COc2cc(NC(=O)c3ccc4c(c3)OCO4)ccc2N(C)S(C)(=O)=O)c1
Activity (SK-BR-3 [1]): 3.23% | Activity (SK-BR-3 [2]): 41.27% | Activity (SK-BR-3 [3]): 14.61% | Activity (SK-BR-3 [4]): 9.32% | Activity (SK-BR-3 [5]): 14.73% | growth inhibition (GI) (COLO 205): Dose-dependent effect | GI50 (COLO 205; COLO 205, 48 h): 318 nM | TGI (COLO 205; COLO 205, 48 h): 1070 nM | CC50 (COLO 205; COLO 205, 48 h, read-out: LC50 (the source's name)): > 100000 nM | growth inhibition (GI) (SK-MEL-5): Dose-dependent effect | GI50 (SK-MEL-5; SK-MEL-5, 48 h): 253 nM | TGI (SK-MEL-5; SK-MEL-5, 48 h): 1650 nM | CC50 (SK-MEL-5; SK-MEL-5, 48 h, read-out: LC50 (the source's name)): 34100 nM | GI50 [6]: 87 nM | CC50 ([6]; read-out: LC50 (the source's name)): > 100000 nM | growth inhibition (GI) (Hs-578T): Dose-dependent effect | growth inhibition (GI) (A498): Dose-dependent effect | TGI (A498; A498, 48 h): 853 nM | CC50 (A498; A498, 48 h, read-out: LC50 (the source's name)): > 100000 nM | Activity (HT-29 [7]): Active | IC50 (HT-29 [8]): 460 nM | Activity (SK-BR-3 [9]): 8.31% | Activity (SK-BR-3 [10]): 9.07% | growth inhibition (GI) (HOP-62): Dose-dependent effect | GI50 (HOP-62; HOP-62, 48 h): 329 nM | TGI (HOP-62; HOP-62, 48 h): > 100000 nM | CC50 (HOP-62; HOP-62, 48 h, read-out: LC50 (the source's name)): > 100000 nM | growth inhibition (GI) (SF-268): Dose-dependent effect | GI50 (SF-268; SF-268, 48 h): 288 nM | TGI (SF-268; SF-268, 48 h): > 100000 nM | CC50 (SF-268; SF-268, 48 h, read-out: LC50 (the source's name)): > 100000 nM | Activity (SK-BR-3 [11]): 13.35% | Activity (SK-BR-3 [12]): 10.57% | Activity (SK-BR-3 [13]): 67.14% | Activity (SK-BR-3 [14]): 24.26% | growth inhibition (GI) (HT-29 [15]): Dose-dependent effect | GI50 (HT-29 [15]; HT-29, 48 h): 77.2 nM | TGI (HT-29 [15]; HT-29, 48 h): 419 nM | CC50 (HT-29 [15]; HT-29, 48 h, read-out: LC50 (the source's name)): > 100000 nM | growth inhibition (GI) (NCI-H226): Dose-dependent effect | GI50 (NCI-H226; NCI-H226, 48 h): 686 nM | TGI (NCI-H226; NCI-H226, 48 h): > 100000 nM | CC50 (NCI-H226; NCI-H226, 48 h, read-out: LC50 (the source's name)): > 100000 nM | half-life [16]: 3.12 h | Activity (SK-BR-3 [17]): 27.62% | Activity (SK-BR-3 [18]): 17.76% | Activity (SK-BR-3 [19]): 11.78% | Activity (SK-BR-3 [20]): 17.2% | growth inhibition (GI) (TK-10): Dose-dependent effect | GI50 (TK-10; TK-10, 48 h): 354 nM | TGI (TK-10; TK-10, 48 h): > 100000 nM | CC50 (TK-10; TK-10, 48 h, read-out: LC50 (the source's name)): > 100000 nM | growth inhibition (GI) (SNB-19): Dose-dependent effect | GI50 (SNB-19; SNB-19, 48 h): 537 nM | TGI (SNB-19; SNB-19, 48 h): > 100000 nM | CC50 (SNB-19; SNB-19, 48 h, read-out: LC50 (the source's name)): > 100000 nM
